Data: ChEMBL document CHEMBL2034972, “Synthesis, biological evaluation, and structure-activity relationships of N-benzoyl-2-hydroxybenzamides as agents active against P. falciparum (K1 strain), Trypanosomes, and Leishmania” (J Med Chem, 2012)
In brackets after ≈: the same amount, converted by molar mass.

Experiments:
[1] = biological target: Voltage-gated inwardly rectifying potassium channel KCNH2 (Homo sapiens, UniProt Q12809); test: Inhibition of human Erg at 300 uM
Leishmania donovani = test: Antileishmanial activity against axenic amastigote stage of Leishmania donovani […] after 72 hrs by alamar blue assay; type: functional, organism-based; conditions: MHOM/ET/67/L82, L6, 72 h
Method in brief: (§1)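 In vitro screens of parasites and host cells: T. b. rhodesiense STIB900 trypomastigotes, T. cruzi Tulahuen C4 intracellular amastigotes, L. donovani MHOM-ET-67/L82 axenic amastigotes, P. falciparum K1 erythrocytic stage, and L6 rat skeletal myoblasts […] for toxicity. Values are means of two independent determinations.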

[2] = system: Trypanosoma brucei rhodesiense; test: Antitrypanosomal activity against trypomastigotes of Trypanosoma brucei rhodesiense […] after 72 hrs by alamar blue assay; type: functional, organism-based; conditions: STIB 900, L6, 72 h
Method in brief: as §1, with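 “toxicity. […]” for “toxicity.”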

L6 = test: Cytotoxicity against rat L6 cells after 72 hrs by alamar blue assay; type: cell-based; conditions: L6, 72 h
Method in brief: as §1, with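 “toxicity. […]” for “toxicity.”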

Trypanosoma cruzi = test: Antitrypanosomal activity against intracellular amastigote stage of Trypanosoma cruzi Tulahuen C2C4 infected in rat L6 cells after 96 hrs by spectrophotometric analysis; type: functional, organism-based; conditions: Tulahuen C2C4, L6, 96 h; method in brief: as §1
[3] = Plasma protein binding in human; type: ADME, cell-free; conditions: read-out: PPB (converted)
[4] = Intrinsic clearance in human liver microsomes assessed per mg of protein; type: ADME, Microsome; conditions: read-out: CLH
CYP2C9 = CYP2C9 (Homo sapiens, UniProt P11712); test: Inhibition of CYP2C9 at 10 uM; type: ADME
Chain of CYP2C9 (P11712 whole entry): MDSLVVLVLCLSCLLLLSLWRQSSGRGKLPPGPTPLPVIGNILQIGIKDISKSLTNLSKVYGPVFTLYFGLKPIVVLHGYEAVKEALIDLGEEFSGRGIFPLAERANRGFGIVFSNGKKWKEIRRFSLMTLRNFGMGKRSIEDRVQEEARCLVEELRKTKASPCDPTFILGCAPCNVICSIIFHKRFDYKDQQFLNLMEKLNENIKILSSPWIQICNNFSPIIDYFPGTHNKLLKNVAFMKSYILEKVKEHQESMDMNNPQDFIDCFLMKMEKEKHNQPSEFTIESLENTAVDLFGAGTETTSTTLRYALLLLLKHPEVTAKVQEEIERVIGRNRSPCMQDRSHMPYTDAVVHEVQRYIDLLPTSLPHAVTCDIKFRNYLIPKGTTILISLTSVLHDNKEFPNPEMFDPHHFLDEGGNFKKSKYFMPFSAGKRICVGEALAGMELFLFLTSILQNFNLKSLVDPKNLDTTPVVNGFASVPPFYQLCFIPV

CYP2D6 = CYP2D6 (Homo sapiens, UniProt P10635); test: Inhibition of CYP2D6 at 10 uM; type: ADME
Chain of CYP2D6 (P10635 whole entry): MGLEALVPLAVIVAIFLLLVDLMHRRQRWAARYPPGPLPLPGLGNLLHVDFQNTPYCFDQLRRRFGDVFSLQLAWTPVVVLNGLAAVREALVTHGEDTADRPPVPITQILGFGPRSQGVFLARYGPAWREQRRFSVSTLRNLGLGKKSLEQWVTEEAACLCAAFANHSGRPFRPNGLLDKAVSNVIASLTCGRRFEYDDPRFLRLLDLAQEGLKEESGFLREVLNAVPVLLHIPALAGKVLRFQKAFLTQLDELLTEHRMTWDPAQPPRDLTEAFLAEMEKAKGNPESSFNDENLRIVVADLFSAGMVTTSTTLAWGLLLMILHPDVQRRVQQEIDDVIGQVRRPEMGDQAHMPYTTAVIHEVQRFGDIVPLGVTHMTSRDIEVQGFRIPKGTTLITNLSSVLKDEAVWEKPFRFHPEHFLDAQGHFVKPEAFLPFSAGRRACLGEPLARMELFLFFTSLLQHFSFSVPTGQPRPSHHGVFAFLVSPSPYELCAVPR

[5] = Metabolic stability of the compound in human liver microsomes assessed as compound remaining after 60 mins in presence of NADPH; type: ADME, Microsome; conditions: read-out: Stability
[6] = Metabolic stability of the compound in human liver microsomes assessed as compound remaining after 60 mins; type: ADME, Microsome; conditions: read-out: Stability
Plasmodium falciparum = test: Antimalarial activity against chloroquine and pyrimethamine-resistant Plasmodium falciparum […] assessed as [3H]-hypoxanthine incorporation after 48 hrs by liquid scintillation counting; type: functional, organism-based
Method in brief: as §1, with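 “toxicity. […]” for “toxicity.”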

[7] = Aqueous solubility of the compound in phosphate based buffer at pH 4; type: physicochemical
[8] = Aqueous solubility of the compound in phosphate based buffer at pH 7.4; type: physicochemical
CYP3A4 = CYP3A4 (Homo sapiens, UniProt P08684); test: Inhibition of CYP3A4 at 10 uM; type: ADME
Chain of CYP3A4 (P08684 whole entry): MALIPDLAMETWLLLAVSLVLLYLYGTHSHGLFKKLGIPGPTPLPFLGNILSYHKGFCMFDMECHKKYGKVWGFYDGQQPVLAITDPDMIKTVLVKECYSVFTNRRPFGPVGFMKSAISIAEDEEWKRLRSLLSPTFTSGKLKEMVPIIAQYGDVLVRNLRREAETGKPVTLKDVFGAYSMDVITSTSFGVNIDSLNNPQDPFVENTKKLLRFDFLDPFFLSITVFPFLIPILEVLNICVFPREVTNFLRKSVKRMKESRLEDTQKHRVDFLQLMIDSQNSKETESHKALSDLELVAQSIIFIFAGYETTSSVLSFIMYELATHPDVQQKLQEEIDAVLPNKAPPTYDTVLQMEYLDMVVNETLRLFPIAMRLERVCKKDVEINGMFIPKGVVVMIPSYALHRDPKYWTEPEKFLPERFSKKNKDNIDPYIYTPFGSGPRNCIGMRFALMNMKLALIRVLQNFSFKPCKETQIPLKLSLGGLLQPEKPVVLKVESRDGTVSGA

[9] = Selectivity index, ratio of IC50 for rat L6 cells to IC50 for trypomastigotes of Trypanosoma brucei rhodesiense STIB 900; type: toxicity, cell-based; conditions: read-out: Ratio IC50
Method in brief: (§2)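 Selectivity index is calculated as the L6 myoblast IC50 divided by the IC50 against the respective parasite. Both IC50s are in µg/mL and are means of two independent determinations.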

[10] = Selectivity index, ratio of IC50 for rat L6 cells to IC50 for chloroquine and pyrimethamine-resistant Plasmodium falciparum K1; type: toxicity, cell-based; conditions: read-out: Ratio IC50; method in brief: as §2
[11] = Selectivity index, ratio of IC50 for rat L6 cells to IC50 for intracellular amastigote stage of Trypanosoma cruzi Tulahuen C2C4; type: toxicity, cell-based; conditions: read-out: Ratio IC50; method in brief: as §2
[12] = Selectivity index, ratio of IC50 for rat L6 cells to IC50 for axenic amastigote stage of Leishmania donovani MHOM/ET/67/L82; type: toxicity, cell-based; conditions: read-out: Ratio IC50; method in brief: as §2

Chain of Voltage-gated inwardly rectifying potassium channel KCNH2 (Q12809 whole entry): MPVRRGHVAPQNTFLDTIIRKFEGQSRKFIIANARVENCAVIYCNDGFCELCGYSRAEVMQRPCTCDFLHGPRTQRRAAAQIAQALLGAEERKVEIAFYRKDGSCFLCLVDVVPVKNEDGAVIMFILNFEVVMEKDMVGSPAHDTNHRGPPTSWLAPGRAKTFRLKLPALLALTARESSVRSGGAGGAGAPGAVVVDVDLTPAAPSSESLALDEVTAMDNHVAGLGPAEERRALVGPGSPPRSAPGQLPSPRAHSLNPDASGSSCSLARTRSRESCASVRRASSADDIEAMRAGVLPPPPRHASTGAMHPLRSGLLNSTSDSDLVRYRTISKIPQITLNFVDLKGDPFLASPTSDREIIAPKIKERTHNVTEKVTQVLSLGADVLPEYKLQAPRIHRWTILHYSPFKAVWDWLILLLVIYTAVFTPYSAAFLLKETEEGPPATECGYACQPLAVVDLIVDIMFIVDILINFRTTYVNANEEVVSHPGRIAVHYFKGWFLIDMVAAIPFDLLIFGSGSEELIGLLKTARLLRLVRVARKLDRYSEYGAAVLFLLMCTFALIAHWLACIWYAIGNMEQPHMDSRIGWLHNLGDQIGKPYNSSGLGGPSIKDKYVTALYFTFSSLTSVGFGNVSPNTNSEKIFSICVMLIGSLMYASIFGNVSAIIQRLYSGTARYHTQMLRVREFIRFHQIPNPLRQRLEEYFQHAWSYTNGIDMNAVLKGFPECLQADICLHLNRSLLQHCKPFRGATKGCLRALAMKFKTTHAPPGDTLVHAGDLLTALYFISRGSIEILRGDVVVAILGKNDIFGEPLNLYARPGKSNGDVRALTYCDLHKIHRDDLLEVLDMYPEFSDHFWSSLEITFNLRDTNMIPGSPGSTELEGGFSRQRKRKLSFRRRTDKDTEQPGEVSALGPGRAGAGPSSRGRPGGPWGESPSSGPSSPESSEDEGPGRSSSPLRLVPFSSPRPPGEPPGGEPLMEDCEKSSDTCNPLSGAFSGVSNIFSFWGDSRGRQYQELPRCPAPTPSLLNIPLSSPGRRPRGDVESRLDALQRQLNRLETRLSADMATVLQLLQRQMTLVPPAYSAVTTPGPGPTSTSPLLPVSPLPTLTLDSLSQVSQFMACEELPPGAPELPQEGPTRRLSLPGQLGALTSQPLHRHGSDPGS

Structure (SMILES)	inhibition (INH) [1]	IC50 (Leishmania donovani)	IC50 [2]	IC50 (L6)	IC50 (Trypanosoma cruzi)	fraction unbound [3]	microsomal CLint [4]	inhibition at 10 µM (CYP2C9)	inhibition at 10 µM (CYP2D6)	remaining at 1 h [5]	remaining at 1 h [6]	IC50 (Plasmodium falciparum)	solubility [7]	solubility [8]	inhibition at 10 µM (CYP3A4)	selectivity ratio [9]	selectivity ratio [10]	selectivity ratio [11]	selectivity ratio [12]
CCc1ccc(C(=O)NC(=O)c2ccccc2O)cc1	Not Active	7.4 µg/mL (≈ 27.5 µM)	81 µg/mL (≈ 301 µM)	70 µg/mL (≈ 260 µM)	4.8 µg/mL (≈ 17.8 µM)	0.001	282 µL/min/mg	71%	71%	0.5%	53%	5.6 µg/mL (≈ 20.8 µM)	2.76 µM (≈ 0.743 µg/mL)	50.8 µM (≈ 13.7 µg/mL)	71%				
OC(Cn1cncn1)(Cn1cncn1)c1ccc(F)cc1F [FLUCONAZOLE]						0.763													
O=C(NC(=O)c1ccccc1O)c1ccc2c(c1)OCO2		> 50 µg/mL	> 50 µg/mL	24 µg/mL (≈ 84.1 µM)	27 µg/mL (≈ 94.7 µM)							4.2 µg/mL (≈ 14.7 µM)				< 0.47	5.6	0.86	< 0.47
CC(C)(C)c1ccc(C(=O)NC(=O)c2ccccc2O)cc1		0.14 µg/mL (≈ 0.471 µM)	61 µg/mL (≈ 205 µM)	2.3 µg/mL (≈ 7.73 µM)	6 µg/mL (≈ 20.2 µM)							0.029 µg/mL (≈ 0.0975 µM)				0.038	80	0.38	17
O=C(NC(=O)c1ccccc1O)c1ccc(OCc2ccccc2)cc1		1.5 µg/mL (≈ 4.32 µM)	62 µg/mL (≈ 178 µM)	64 µg/mL (≈ 184 µM)	4.4 µg/mL (≈ 12.7 µM)							4.1 µg/mL (≈ 11.8 µM)				1	16	15	42
CCCCOc1ccc(C(=O)NC(=O)c2ccccc2O)cc1		0.94 µg/mL (≈ 3 µM)	55 µg/mL (≈ 176 µM)	13 µg/mL (≈ 41.5 µM)	11 µg/mL (≈ 35.1 µM)							0.26 µg/mL (≈ 0.83 µM)				0.23	50	1.2	14
Cc1ccc(C(=O)NC(=O)c2ccccc2O)cc1		3.2 µg/mL (≈ 12.5 µM)	> 100 µg/mL	46 µg/mL (≈ 180 µM)	38 µg/mL (≈ 149 µM)							1.4 µg/mL (≈ 5.48 µM)				< 0.46	33	1.2	14
O=C(NC(=O)c1ccc(Cl)cc1Cl)c1ccccc1O		11 µg/mL (≈ 35.5 µM)	> 100 µg/mL	62 µg/mL (≈ 200 µM)	58 µg/mL (≈ 187 µM)							14 µg/mL (≈ 45.1 µM)				< 0.62	4.4	1.1	5.5
CCc1ccc(C(=O)N(C)C(=O)c2ccccc2O)cc1		9.1 µg/mL (≈ 32.1 µM)	> 100 µg/mL	9.4 µg/mL (≈ 33.2 µM)	29 µg/mL (≈ 102 µM)							28 µg/mL (≈ 98.8 µM)				< 0.094	0.33	0.33	1
COc1ccc2cc(C(=O)NC(=O)c3ccccc3O)ccc2c1		1.4 µg/mL (≈ 4.36 µM)	42 µg/mL (≈ 131 µM)	56 µg/mL (≈ 174 µM)	5.1 µg/mL (≈ 15.9 µM)							0.98 µg/mL (≈ 3.05 µM)				1.3	57	11	40
